These results are taken from paper PMC4629265 (Acta Pharmaceutica Sinica. B, 2015).

Holding throughout (format): cell-based
Data set [1] deals with Vero cells. Nature of the data set: Cytotoxicity on Vero cells, CPE method. Conditions: 3 d. The method in brief: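 Vero cells were seeded at 3×10⁴ cells/well and incubated overnight. Test compounds were then added at different concentrations in triplicate and incubated 3 d, with cytotoxicity scored by CPE. TC50, the concentration inhibiting 50% of cell growth versus untreated controls, was calculated by Reed and Muench.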

Data set [2] concerns EV71 (strain SZ-98). The data set is described as follows: Anti-EV71 assay in Vero cells, CPE method. Conditions: EV71 strain SZ-98, Vero cells. The method in brief: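 Vero cells (MEM, 10% FBS) at 3×10⁴ cells/well were infected with 100TCID50 EV71 strain SZ-98. Test compounds were added immediately at various concentrations and incubated another 48 h. Cytopathic effect was scored, with pirodavir as positive control. IC50 was determined by the Reed and Muench method.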

Data set [3] relates to HCV. The data set is described as follows: Anti-HCV assay in infected Huh7.5 cells, HCV RNA by RT-PCR. Conditions: Hepatitis C virus, Huh7.5, 96 h, read-out: IC50 (anti-HCV activity). The method in brief: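 Huh7.5 cells (DMEM, 10% inactivated FBS) were seeded at 3×10⁴ cells/cm². After 6 h they were infected with chimeric J6/JFH/JC1 HCV stock (45 u/cell) and given test compound at the same time, with an NS3/4A protease inhibitor as positive control. At 96 h, intracellular total RNA was extracted and HCV RNA quantified by one-step RT-PCR. IC50 was calculated by Reed & Muench.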

A short description of data set [4]: Cytotoxicity in Huh7.5 cells, MTT assay. The following applies: human. An outline of the steps: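 Huh7.5 cells were plated at 1×10⁴ cells/well. After 6 h the medium was replaced with fresh medium containing test compound at various concentrations. Viability was read by MTT at 96 h, and CC50 was calculated by the Reed & Muench method.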
For orientation: Tetrazolium dyes change colour on reduction, which living cells bring about.

In data set [1], `CCC(=O)Nc1cc(C(=O)Nc2ccc(Cl)cc2)ccc1O` [Compound 35, N-(4-Chlorophenyl)-4-hydroxy-3-propionamidobenzamide] came in with a TC50 of 100.79 ± 0.00 µM.

As for `CCC(=O)Nc1cc(C(=O)CNc2ccc(C(C)(C)C)cc2)ccc1OC` [Compound 50, N-(5-(2-((4-(tert-Butyl)phenyl)amino)acetyl)-2-methoxyphenyl)propionamide], the “anti-EV71 activity (in words)” value in data set [2] was “inactive”. Moreover, the TC50 in data set [1] was greater than 20.14 µM.

`CNc1cc(C(=O)Nc2ccc(C3CCCCC3)cc2)ccc1OC` [Compound 33, N-(4-Cyclohexylphenyl)-4-methoxy-3-(methylamino)benzamide]: in data set [3], the concentration for half-maximal inhibition (IC50) worked out at 34.6 ± 3.1 µM. The half-maximal cytotoxic concentration (CC50) at 96 h in data set [4] stood at 40 ± 7.25 µM.

Regarding `CNc1cc(C(=O)CNc2ccccc2)ccc1OC` [Compound 54, 1-(4-Methoxy-3-(methylamino)phenyl)-2-(phenylamino)ethanone], the “anti-EV71 activity (in words)” value in data set [2] was “inactive”. The compound further had a TC50 in data set [1] of 167.11 ± 34.70 µM.

For the compound “N-(2,3-Dihydrobenzo[b][1,4]dioxin-6-yl)-4-methyl-3-propionamidobenzamide [Compound 43]”, the “anti-EV71 activity (in words)” value in data set [2] was “poor”. The compound further yielded a TC50 in data set [1] of 196.10 ± 0.00 µM.

In the case of “N-(2,3-Dihydrobenzo[b][1,4]dioxin-6-yl)-4-methyl-3-(methylamino)benzamide [Compound 44]”, in data set [2], the “anti-EV71 activity (in words)” value was “poor”. Besides, in data set [1], the TC50 was found to be 322.65 ± 0.00 µM.

Turning to `CCC[C@H](NC(=O)[C@@H]1[C@H]2CCC[C@H]2CN1C(=O)[C@@H](NC(=O)[C@@H](NC(=O)c1cnccn1)C1CCCCC1)C(C)(C)C)C(=O)C(=O)NC1CC1` [VX-950, telaprevir, reference compound], the IC50 in data set [3] was determined as 0.01 µM. Also, half-maximal cytotoxicity in data set [4] (CC50 at 96 h) was put at 21.3 ± 4.7 µM.

With `CCC(=O)Nc1cc(C(=O)Nc2ccc(C(C)(C)C)cc2)ccc1O` [Compound 36, N-(4-tert-Butylphenyl)-4-hydroxy-3-propionamidobenzamide], the TC50 in data set [1] was 86.08 ± 0.00 µM.

In the case of `CCC(=O)Nc1cc(C(=O)CNc2ccc(C)cc2)ccc1OC` [Compound 49, N-(2-Methoxy-5-(2-(p-tolylamino)acetyl)phenyl)propionamide], in data set [2], the “anti-EV71 activity (in words)” value is “inactive”. For the same compound, the TC50 in data set [1] is 98.31 µM.

For the compound `CCC(=O)Nc1cc(C(=O)Nc2ccc(C(C)(C)C)cc2)ccc1OC` [Compound 23, N-(4-tert-Butylphenyl)-4-methoxy-3-propionamidobenzamide], the IC50 in data set [3] came out at 0.57 µM. In data set [4], this compound showed a half-maximal cytotoxic concentration (CC50) at 96 h of 30.7 ± 1.25 µM. In data set [1], the TC50 came out at 36.24 ± 0.00 µM.

As for `CCCCc1ccc(NC(=O)c2ccc(OC)c(NC)c2)cc1` [Compound 32, N-(4-Butylphenyl)-4-methoxy-3-(methylamino)benzamide], the TC50 in data set [1] came to 41.12 ± 0.00 µM.

In data set [1], `CCc1ccc(NC(=O)c2ccc(OC)c(NC)c2)cc1` [Compound 29, N-(4-Ethylphenyl)-4-methoxy-3-(methylamino)benzamide] displayed a TC50 greater than 26.09 µM.

In data set [1], `CNc1cc(C(=O)Nc2ccc(C(C)C)cc2)ccc1OC` [Compound 30, N-(4-iso-propylphenyl)-4-methoxy-3-(methylamino)benzamide] registered a TC50 greater than 8.29 µM.

As for `CNc1cc(C(=O)Nc2ccc(C(C)(C)C)cc2)ccc1OC` [Compound 31, N-(4-tert-Butylphenyl)-4-methoxy-3-(methylamino)benzamide], in data set [3], the half-maximal inhibitory concentration (IC50) came to 32 ± 2.14 µM. Further, in data set [4], the half-maximal cytotoxic concentration (CC50) at 96 h came out at 56.6 ± 4.2 µM. The TC50 in data set [1] was determined as 34.23 ± 0.00 µM.

Take `CNc1cc(C(=O)Nc2cccc(Cl)c2)ccc1OC` [Compound 28, N-(3-Chlorophenyl)-4-methoxy-3-(methylamino)benzamide]: the TC50 in data set [1] was 110.50 ± 0.00 µM.

`CCOC(=O)c1ccc(OCCC2CCN(c3ccc(C)nn3)CC2)cc1` [Pirodavir, pirodavir, reference compound] displayed a TC50 in data set [1] of 49.78 ± 3.96 µM.

`CCCCc1ccc(NC(=O)c2ccc(OC)c(NC(=O)CC)c2)cc1` [Compound 24, N-(4-Butylphenyl)-4-methoxy-3-propionamidobenzamide] returned a TC50 in data set [1] of 36.24 ± 0.00 µM.

Consider `CNc1cccc(C(=O)Nc2ccc(Cl)cc2)c1` [Compound 42, N-(4-Chlorophenyl)-3-(methylamino)benzamide], for which the IC50 in data set [3] came out at 19.5 ± 7.18 µM. The compound further showed a CC50 at 96 h in data set [4] of 164 ± 9.84 µM. This compound had a TC50 in data set [1] greater than 28.5 µM.

In the case of `CCC(=O)Nc1cc(C(=O)Nc2ccc(C3CCCCC3)cc2)ccc1OC` [Compound 25, N-(4-Cyclohexylphenyl)-4-methoxy-3-propionamidobenzamide], the half-maximal inhibitory concentration (IC50) in data set [3] came to 2.36 ± 0.12 µM. In addition, half-maximal cytotoxicity in data set [4] (CC50 at 96 h) was put at 122 ± 2.6 µM.

With `CCC(=O)Nc1cc(C(=O)Nc2ccc(N3CCN(C)CC3)cc2)ccc1OC` [Compound 27, N-(4-(4-Methylpiperazin-1-yl)phenyl)-4-methoxy-3-propionamidobenzamide], the “anti-EV71 activity (in words)” value in data set [2] is given as “did not display antiviral activity”. In addition, in data set [1], the TC50 turned out to be 291.60 ± 0.00 µM.

In turn, `CCC(=O)Nc1cc(C(=O)Nc2ccc(C(C)C)cc2)ccc1OC` [Compound 22, N-(4-Iso-propylphenyl)-4-methoxy-3-propionamidobenzamide] registered a TC50 in data set [1] greater than 65.35 µM.

Take `CCC(=O)Nc1cccc(C(=O)Nc2ccc(Cl)cc2)c1` [Compound 41, N-(4-Chlorophenyl)-3-propionamidobenzamide]: the 50% inhibitory concentration (IC50) in data set [3] is 7.12 ± 2.48 µM. Also, the CC50 at 96 h in data set [4] was greater than 200 µM. Moreover, in data set [1], the TC50 came to 106.12 ± 0.00 µM.

As to `CNc1cc(C(=O)CNc2ccc(Cl)cc2)ccc1OC` [Compound 55, 2-((4-Chlorophenyl)amino)-1-(4-methoxy-3-(methylamino)phenyl)ethanone], in data set [2], the “anti-EV71 activity (in words)” value is “inactive”. This compound showed a TC50 in data set [1] of 73.10 ± 0.00 µM.

The compound `CNc1cc(C(=O)Nc2ccc(C#N)cc2)ccc1OC` [Compound 34, N-(4-Cyanophenyl)-4-methoxy-3-(methylamino)benzamide] gave a TC50 in data set [1] greater than 79.07 µM.

For `CCC(=O)Nc1cc(C(=O)Nc2ccc(C#N)cc2)ccc1OC` [Compound 26, N-(4-Cyanophenyl)-4-methoxy-3-propionamidobenzamide], the TC50 in data set [1] was found to be 297.67 µM.

The term IC50 denotes the concentration that inhibits the measured activity by half. By CC50 is commonly meant the concentration giving 50% cytotoxicity. Lower therefore signals harm at low concentration.
